Reference: ChEMBL document CHEMBL3244010, “Isolation, synthesis, and biological activity of five metabolites of danazol” (J Med Chem, 1977)
Activity calls are given as the source filed them. No cut-off for these calls is given here.

Legend:
Homo sapiens [1] = experiment: Drug metabolism in human assessed as metabolite level treated with 800 mg, po of danazol in urine after 24 hrs by TLC analysis; type: ADME, organism-based; settings: in vivo
In short: (§1)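 Urine was collected from one subject given 800 mg/day orally for 7 days. Metabolites were isolated from the urine, purified in separate chromatographic systems, and identified against synthetic reference material by UV spectra in methanol and by mass spectra.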

Rattus norvegicus [2] = experiment: Inhibition of pituitary gonadotropin activity in rat assessed as decrease of testicular weight at 100 mg/kg, po for 14 days; type: functional, organism-based; design: dose 100 mg/kg; settings: Pituitary gland
In short: (§2)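 Mature male rats were dosed orally at 100 mg/kg in ethanol-oil vehicle for 14 days. Ventral prostate, seminal vesicle and testicular weights were then compared against controls for significance.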

Rattus norvegicus [3] = experiment: Inhibition of pituitary gonadotropin activity in rat assessed as decrease of ventral prostate weight at 100 mg/kg, po for 14 days; type: functional, organism-based; design: dose 100 mg/kg; settings: Pituitary gland; in short: as §2
Rattus norvegicus [4] = experiment: Inhibition of pituitary gonadotropin activity in rat assessed as decrease of number of vaginal estrous days at 50 mg/kg, sc for 14 days; settings: Pituitary gland
Rattus norvegicus [5] = experiment: Inhibition of pituitary gonadotropin activity in rat assessed as decrease of seminal vesicles weight at 100 mg/kg, po for 14 days; type: functional, organism-based; design: dose 100 mg/kg; settings: Pituitary gland; in short: as §2
Rattus norvegicus [6] = experiment: Inhibition of pituitary gonadotropin activity in rat assessed as decrease of ovarian weight at 50 mg/kg, sc for 14 days; settings: Pituitary gland
Rattus norvegicus [7] = experiment: Inhibition of pituitary gonadotropin activity in rat assessed as decrease of number of vaginal estrous days at 25 mg/kg, sc for 14 days; settings: Pituitary gland
Rattus norvegicus [8] = experiment: Inhibition of pituitary gonadotropin activity in rat assessed as decrease of ovarian weight at 25 mg/kg, sc for 14 days; settings: Pituitary gland
Homo sapiens [9] = experiment: Drug metabolism in human assessed as 17-hydroxy-2-(hydroxymethyl)-17alpha-pregna-1,4-dien-20-yn-3-one level in urine at 800 mg, po after 24 hrs by TLC analysis; type: ADME, organism-based; settings: in vivo; in short: as §1
Rattus norvegicus [10] = experiment: Inhibition of pituitary gonadotropin activity in rat assessed as decrease of number of vaginal estrous days at 20 mg/kg, sc for 14 days; settings: Pituitary gland
[11] = Drug metabolism in rhesus monkey assessed as 17-hydroxy-17alpha-pregn-4-en-20-yn-3-one level in urine at 50 mg/kg, po bid after 24 hrs by TLC analysis; type: ADME, organism-based, Macaca mulatta; design: dose 50 mg/kg, route oral; settings: in vivo
Homo sapiens [12] = experiment: Drug metabolism in human assessed as 6beta,17-dihydroxy-2-(hydroxymethyl)-17alpha-pregna-1,4-dien-20-yn-3-one level in urine at 800 mg, po after 24 hrs by TLC analysis; type: ADME, organism-based; settings: in vivo; in short: as §1
Homo sapiens [13] = experiment: Drug metabolism in human assessed as 6beta,17-dihydroxy-2alpha-(hydroxymethyl)-17alpha-pregn-4-en-20-yn-3-one level in urine at 800 mg, po after 24 hrs by TLC analysis; type: ADME, organism-based; settings: in vivo; in short: as §1
Homo sapiens [14] = experiment: Drug metabolism in human assessed as 17-hydroxy-2alpha-(hydroxymethyl)-17apregn-4-en-20-yn-3-one level in urine at 800 mg, po after 24 hrs by TLC analysis; type: ADME, organism-based; settings: in vivo; in short: as §1
Rattus norvegicus [15] = experiment: Inhibition of pituitary gonadotropin activity in rat assessed as decrease of ovarian weight at 20 mg/kg, sc for 14 days; settings: Pituitary gland
[16] = Drug metabolism in rhesus monkey assessed as metabolite level in urine treated with at 50 mg/kg, po bid of danazol after 24 hrs by TLC analysis; type: ADME, organism-based, Macaca mulatta; design: dose 50 mg/kg, route oral; settings: in vivo

Structure (SMILES) | Drug metabolism (Homo sapiens [1]) | Drug metabolism (Homo sapiens [9]) | Drug metabolism [11] | Drug metabolism (Homo sapiens [12]) | Drug metabolism (Homo sapiens [13]) | Drug metabolism (Homo sapiens [14]) | inhibition (Rattus norvegicus [2]) | inhibition (Rattus norvegicus [3]) | inhibition (Rattus norvegicus [4]) | inhibition (Rattus norvegicus [5]) | inhibition (Rattus norvegicus [6]) | inhibition (Rattus norvegicus [7]) | inhibition (Rattus norvegicus [8]) | inhibition (Rattus norvegicus [10]) | inhibition (Rattus norvegicus [15]) | Drug metabolism [16]
C#C[C@]1(O)CC[C@H]2[C@@H]3CCC4=CC(=O)[C@H](CO)C[C@]4(C)[C@H]3CC[C@@]21C | metabolite_detected |  |  |  |  |  | inactive | inactive | inactive | inactive | inactive |  |  |  |  | 
C#C[C@]1(O)CC[C@H]2[C@@H]3C[C@@H](O)C4=CC(=O)C(CO)=C[C@]4(C)[C@H]3CC[C@@]21C | metabolite_detected |  |  |  |  |  | inactive | inactive | inactive | inactive | inactive |  |  |  |  | 
C#C[C@]1(O)CC[C@H]2[C@@H]3CCC4=CC(=O)CC[C@]4(C)[C@H]3CC[C@@]21C [ETHISTERONE] |  |  |  |  |  |  | inactive | inactive |  | inactive |  | inactive | inactive |  |  | metabolite_detected
C#C[C@]1(O)CC[C@H]2[C@@H]3C[C@@H](O)C4=CC(=O)[C@H](CO)C[C@]4(C)[C@H]3CC[C@@]21C | metabolite_detected |  |  |  |  |  | inactive | inactive | inactive | inactive | inactive |  |  |  |  | 

Now from value to compound, other results behind:

Drug metabolism (Homo sapiens [1]) | Drug metabolism (Homo sapiens [9]) | Drug metabolism [11] | Drug metabolism (Homo sapiens [12]) | Drug metabolism (Homo sapiens [13]) | Drug metabolism (Homo sapiens [14]) | Structure (SMILES) | inhibition (Rattus norvegicus [2]) | inhibition (Rattus norvegicus [3]) | inhibition (Rattus norvegicus [4]) | inhibition (Rattus norvegicus [5]) | inhibition (Rattus norvegicus [6]) | inhibition (Rattus norvegicus [7]) | inhibition (Rattus norvegicus [8]) | inhibition (Rattus norvegicus [10]) | inhibition (Rattus norvegicus [15]) | Drug metabolism [16]
metabolite_detected |  |  |  |  |  | C#C[C@]1(O)CC[C@H]2[C@@H]3CCC4=CC(=O)C(CO)=C[C@]4(C)[C@H]3CC[C@@]21C | inactive | inactive |  | inactive |  | inactive | inactive |  |  | 
 | metabolite_detected | metabolite_detected | metabolite_detected | metabolite_detected | metabolite_detected | C#C[C@]1(O)CC[C@H]2[C@@H]3CCC4=Cc5oncc5C[C@]4(C)[C@H]3CC[C@@]21C [DANAZOL] | Active | Active |  | Active |  |  |  | Active | Active | 
